By IC50 is commonly meant the midpoint of a concentration-inhibition curve. A higher IC50 goes with a need for much substance.

SMILES strings stand for the structures. Where a SMILES comes first, the peptide text is derived from it. [ ]: non-standard residue; d: D form. The star is where a group is joined. X2 = COC1=CC(=O)N(C(=O)[C@@H](O*)C(C)C)[C@H]1Cc1ccccc1; Dolaproine = CO[C@@H]([C@@H]1CCCN1)[C@@H](C)C(=O)O; NMe2Val = CC(C)[C@@H](C(=O)*)N(C)C; X1 = c1ccc(CC(N*)c2nccs2)cc1; NMeV = CN[C@H](C(=O)O)C(C)C

Data on 5 compounds can be found in ChEMBL document CHEMBL1131603, “Synthesis and biological activity of chimeric structures derived from the cytotoxic natural compounds dolastatin 10 and dolastatin 15” (J Med Chem, 1998).

Assay [1] concerns MCF7. As to the kind of experiment: Selectivity was evaluated [Selectivity = IC50 / IC50 of Dolastatin] against MCF-7 cell line. It counts as functional, Homo sapiens. The method in brief:
(§1)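 For MCF7 cells, cultured in supplemented RPMI 1640 (10% fetal calf serum, 10 mM HEPES, pH 7.4), exposure ran 168 h to nine serial dilutions in triplicate. Viability was read by microculture tetrazolium assay. IC50 is the concentration halving optical density relative to untreated controls; ratio is compound IC50 over parent dolastatin IC50.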

Assay [2] has as its system L1210. In words: Selectivity was evaluated [Selectivity = IC50 / IC50 of Dolastatin] against L1210 cell line. It counts as functional, Mus musculus. The method in brief:
(§2)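 L1210 murine leukemia cells in RPMI 1640 with 10% fetal calf serum, 2 mM glutamine, antibiotics and 10 mM HEPES (pH 7.4). Treatment lasted 48 h at nine serial dilutions in triplicate, with a microculture tetrazolium read-out. IC50 gives 50% optical density reduction versus untreated cells; ratio is compound IC50 divided by parent dolastatin IC50.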

Assay [3] concerns MCF7. In words: Inhibitory activity against growth of MCF-7 cell line. It counts as functional, cell-based. To be noted: Homo sapiens. The essentials:
as §1

For another assay, the target named is Tubulin (Bos taurus, UniProt Q6B856+Q862L2+Q862F3). As to the kind of experiment: In vitro inhibition of tubulin polymerization measured as turbidity formed by centrifugation. Format: protein assay. The method in brief: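 Microtubule protein purified from bovine brain by assembly (37 °C)/disassembly (0 °C) cycles in MES buffer (pH 6.6) with glycerol and GTP; used at 2 mg/mL with 1 mM GTP. Compounds added in DMSO; assembly started by temperature jump from 4 to 37 °C and followed by turbidity at 350 nm. IC50 taken as concentration giving 50% inhibition of assembly rate.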

Assay [4] deals with HT-29. As to the kind of experiment: Selectivity was evaluated [Selectivity = IC50 / IC50 of Dolastatin] against HT-29 cell line. It counts as functional, Homo sapiens. The method in brief:
(§3)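 HT-29 cells grown in RPMI 1640 with 10% fetal calf serum, 2 mM glutamine, antibiotics and 10 mM HEPES (pH 7.4). Exposed for 96 h to nine serial dilutions in triplicate; growth read by microculture tetrazolium assay. IC50 is the concentration lowering optical density 50% versus untreated controls; ratio is compound IC50 over parent dolastatin IC50.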

In assay [5] the test system is L1210. As to the kind of experiment: Inhibitory activity against growth of L1210 cell line. Format: functional, cell-based. The settings on record: Mus musculus. The essentials: as §2
The test system of assay [6] is HT-29. As to the kind of experiment: Inhibitory activity against growth of HT-29 cell line. It counts as functional, cell-based. The settings on record: Homo sapiens. The essentials: as §3

Turning to `CC[C@H](C)[C@@H]([C@@H](CC(=O)N1CCC[C@H]1C(=O)O[C@H](C(=O)N1C(=O)C=C(OC)[C@@H]1Cc1ccccc1)C(C)C)OC)N(C)C(=O)[C@@H](NC(=O)[C@H](C(C)C)N(C)C)C(C)C`, the Selectivity worked out at 5 in the assay with MCF7 [1], 12 in the assay on L1210 [2] and 1365 in the assay with HT-29 [4]. The IC50 stood at 0.19 nM in the assay on MCF7 [3], 3.6 µM against Tubulin, 1.58 nM with L1210 [5] and 396 nM in the assay with HT-29 [6].
Consider `CO[C@H]([C@@H](C)C(=O)NC(Cc1ccccc1)c1nccs1)[C@@H]1CCCN1C(=O)[C@@H]1CCCN1C(=O)[C@H](C(C)C)N(C)C(=O)[C@@H](NC(=O)[C@H](C(C)C)N(C)C)C(C)C` (some centres undefined) (NMe2Val-V[NMeV]P[Dolaproine]-X1), for which the Selectivity in the assay on MCF7 [1] was 83; in the assay on L1210 [2], 90; with HT-29 [4], 190. The IC50 with MCF7 [3] was 2.48 nM; against Tubulin, 13 µM; in the assay with L1210 [5], 2.72 nM; with HT-29 [6], 11.4 nM.
As to `COC1=CC(=O)N(C(=O)[C@@H](OC(=O)[C@@H]2CCCN2C(=O)[C@@H]2CCCN2C(=O)[C@H](C(C)C)N(C)C(=O)[C@@H](NC(=O)[C@H](C(C)C)N(C)C)C(C)C)C(C)C)[C@H]1Cc1ccccc1` [DOLASTATIN 15] (NMe2Val-V[NMeV]PP-X2), the IC50 is 0.04 nM in the assay on MCF7 [3], 17 µM against Tubulin, 0.13 nM with L1210 [5] and 0.29 nM with HT-29 [6].
Turning to `CC[C@H](C)[C@@H]([C@@H](CC(=O)N1CCC[C@H]1[C@H](OC)[C@@H](C)C(=O)N[C@@H](Cc1ccccc1)c1nccs1)OC)N(C)C(=O)[C@@H](NC(=O)[C@H](C(C)C)N(C)C)C(C)C` [DOLASTATIN-10], the IC50 in the assay on MCF7 [3] came to 0.03 nM; on Tubulin it was 2.2 µM.
In the case of `CC[C@]1(O)C[C@H]2CN(CCc3c([nH]c4ccccc34)[C@@](C(=O)OC)(c3cc4c(cc3OC)N(C=O)[C@H]3[C@@](O)(C(=O)OC)[C@H](OC(C)=O)[C@]5(CC)C=CCN6CC[C@]43[C@@H]65)C2)C1` [VINCRISTINE], the IC50 in the assay on MCF7 [3] is 0.84 nM; on Tubulin, 1.8 µM; with L1210 [5], 0.73 nM; with HT-29 [6], 2.06 nM.
